Bioassay records (PubChem)
PAD4 FP inh – blocks human protein arginine deiminase 4 | recombinant PAD4, RCA probe fluorescence polarization | inhibition, % at 6.36 µM | hit rate 0.41% among 330,000 | AID 485272;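 active = percent inhibition above a cutoff equal to the mean of all tested compounds plus 3 SD, cut at about 15% in these data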;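 note: 0% = PAD4 with RCA probe and DMSO and 100% = probe without PAD4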
Target sequence (Q9UM07 whole entry, looked up): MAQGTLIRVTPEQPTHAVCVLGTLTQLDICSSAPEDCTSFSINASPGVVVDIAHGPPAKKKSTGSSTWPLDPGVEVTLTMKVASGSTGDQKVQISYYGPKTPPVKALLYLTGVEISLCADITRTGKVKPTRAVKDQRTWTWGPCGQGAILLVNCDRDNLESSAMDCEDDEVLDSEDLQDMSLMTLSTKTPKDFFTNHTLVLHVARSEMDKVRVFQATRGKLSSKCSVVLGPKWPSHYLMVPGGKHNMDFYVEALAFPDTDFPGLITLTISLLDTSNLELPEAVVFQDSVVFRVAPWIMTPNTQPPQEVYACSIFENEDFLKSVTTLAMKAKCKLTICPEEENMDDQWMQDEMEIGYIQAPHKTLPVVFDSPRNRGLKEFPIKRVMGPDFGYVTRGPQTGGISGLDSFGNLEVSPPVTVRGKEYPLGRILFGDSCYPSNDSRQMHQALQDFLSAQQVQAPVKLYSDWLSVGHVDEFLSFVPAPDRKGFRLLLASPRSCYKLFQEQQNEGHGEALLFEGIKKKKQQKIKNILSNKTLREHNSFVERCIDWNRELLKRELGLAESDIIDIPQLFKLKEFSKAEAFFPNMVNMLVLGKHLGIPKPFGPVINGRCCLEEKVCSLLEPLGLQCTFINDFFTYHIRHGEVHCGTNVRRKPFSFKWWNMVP
PRMT1 inh – PRMT1 (human) inhibition, primary screen; Q99873; recombinant PRMT1, activity-based probe fluorescence polarization; inhibition, % at 2.79 µM; hit rate 1.3% among 370,000; AID 652257;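 active = inhibition above about 21% made by adding two undisclosed values, limit read from the data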
GSTO1 counter – counter-screen for RBBP9 inhibitors: inhibitors of human GSTO1. recombinant GSTO1, activity-based probe fluorescence polarization. inhibition, % at 5.96 µM. AID 1974. hit rate 1.1% among 300,000. P78417;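 active = inhibition above the campaign mean inhibition plus 3 SD, cut at about 35% in these data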;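 note: 0% = GSTO1-1 with DMSO and 100% = wells lacking GSTO1-1 enzyme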
SIAE primary – human SIAE inhibition, primary screen; SIAE FP-Rh probe binding, fluorescence polarization; inhibition, % at 9.66 µM; Q9HAT2; AID 1053197; hit rate 0.69% among 370,000;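 active = inhibition above a cutoff: mean of compounds within the control limits plus 3 SD of those, cut at about 17% in these data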;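 note: 0% = plate median of compound wells and 100% = probe without SIAE protein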
RBBP9 inhibitor – human RBBP9 hydrolase inhibition; recombinant RBBP9, FP-Rh probe fluorescence polarization; inhibition, % at 7.94 µM; hit rate 0.2% among 220,000;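 active = inhibition above the campaign mean of all tested compounds plus 3 SD, cut at about 14% in these data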;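 note: plate controls were DMSO wells with RBBP9 for no effect and wells lacking RBBP9 protein for full effect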
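Test system – recombinant human RBBP9 · Input – RBBP9 2.5 µM in dispensing solution, pre-mixing · Medium – Tris buffer pH 8.0, NaCl, Pluronic · Schedule – preincubation 30 min plus labeling 45 min at 25 °C · Measured by – fluorescence polarization · Measure – % inhibition · Controls – DMSO and no-protein wells · Replicates – one well per compound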
Active calls of the source: *; x = not tested or not shown. Sampled rows, rich in hits. Any-hit rate of the full collection: about 2.7%.

SMILES	PAD4 FP inh	PRMT1 inh	GSTO1 counter	SIAE primary	RBBP9 inhibitor
Cc1nc2sc(C(c3ccco3)N3CCN(C(c4ccccc4)c4ccccc4)CC3)c(O)n2n1 (centres undefined)	-1	24*	2	2	-12
COc1ccccc1/C=C/C=C1\Oc2c(ccc(O)c2CN2CCN(CCO)CC2)C1=O	0	11	3	2	4
C(CCc1nn[nH]n1)CCC1CCCCC1	x	-6	x	-5	x
Cc1ccc(C(=O)C[n+]2cccc3ccccc32)cc1	-11	-1	-4	-1	-5
COc1cccc(NC(=O)CSc2nc(O)c(C)c(=O)n2-c2ccc(C)cc2)c1	0	24*	5	-7	x
C=CCOC(=O)C1=C(C)NC(C)=C(C(=O)OCC=C)C1c1ccc(O)cc1	-2	2	-8	1	x
CN(C)C(=S)NC(=NCc1ccc([N+](=O)[O-])cc1)c1ccccc1	-2	22*	-1	7	x
O=C(CC1S/C(=N/N=C/c2ccco2)NC1=O)Nc1cccc(Cl)c1Cl (centres undefined)	-6	22*	-3	7	-5
O=C1c2cccc3c(N4CCCCC4)ccc(c23)C(=O)N1c1cccc(O)c1	-23	10	-18	-23	-9
O=C1NC(=O)/C(=C\c2ccc(O)cc2O)S1	1	10	63*	-2	0
O=C(/C=C/[C@H]1O[C@@H](n2ccc(=O)[nH]c2=O)[C@H](O)[C@@H]1O)NC1CCN(Cc2ccccc2)C1 (some centres undefined)	x	1	x	-2	x
Cc1ccc(Sc2ccc(S(=O)(=O)Nc3ccc(CC(=O)O)cc3)cc2)cc1C	4	1	x	-4	x
CCOc1cc(-c2nc(C)c(C(C)=O)n2O)ccc1OCC(=O)Nc1cccc(C)c1	0	4	3	5	-2
O=C(c1ccc2c3c(cccc13)CC2)C1CCCN(Cc2cccnc2)C1 (centres undefined)	-1	1	7	2	-6
O=C(CSc1nnc(C2COc3ccccc3O2)o1)N1CCCC1 (centres undefined)	0	23*	9	-7	-6
O=[N+]([O-])c1cccc(-c2ccc(C(=S)N3CCOCC3)o2)c1	-9	0	-4	2	-2
Cc1cccc(C2Nc3cccc4cccc(c34)N2)c1	-1	8	37*	3	x
CC(=O)Nc1cnn(Cc2ccc(Br)cc2)c1	1	1	8	5	-6
O=C(O)c1cnc(-c2ccccc2)nc1Sc1cccc(Cl)c1	3	0	-14	-5	-3
Cc1cc(-c2nnc(SCC(=O)Nc3nc(-c4ccccc4)cs3)o2)no1	-6	25*	24	8	-5
CC(C)CC(c1nnnn1CC1CCCO1)N1CCN(Cc2ccc3c(c2)OCO3)CC1 (centres undefined)	4	-1	12	1	7
CC/C(=N/Nc1cccc(C)c1)c1cnnc(SC)n1	-12	-1	50*	-1	-3
O=C1Nc2ccc(C(F)(F)F)cc2N2CCCC12 (centres undefined)	-8	x	38*	x	x
O=C(CSc1nnc(-c2cnccn2)n1Cc1ccco1)Nc1ccc(Br)cc1	1	8	16	2	-1
Cc1c(C)c2c(OCC(=O)Nc3ccc(CCO)cc3)cc3c(c2oc1=O)CCC(C)(C)O3	-16	3	-14	-33	x
SMILES	PAD4 FP inh	PRMT1 inh	GSTO1 counter	SIAE primary	RBBP9 inhibitor
COc1ccc(-c2cc(C(F)(F)F)n3nc(C(=O)Nc4cc(C)on4)cc3n2)cc1OC	1	-2	4	18*	5
Oc1ccc(/C=N/Nc2cc(N3CCOCC3)nc(N3CCOCC3)n2)cc1O	-1	2	54*	12	-7
Cc1nc(SC2CC(=O)N(c3cc(Cl)cc(Cl)c3)C2=O)nc2c1CCCC2 (centres undefined)	-3	24*	1	-4	-7
CC(=O)c1c(C)cc(C)c(CSc2nnc(-c3ccco3)o2)c1C	3	-1	35*	-3	-6
Cc1ccc(-n2nc(C)c3c2OC(N)=C(C#N)C3c2ccco2)cc1 (centres undefined)	-12	6	36*	14	-4
CC1(C)CC(=O)C2=C(C1)OC(N)=C(C#N)C2C#Cc1ccccc1 (centres undefined)	3	3	35*	2	-3
CCOC(=O)Cn1c(=O)c2c(nc3n2CCS3)n(C)c1=O	3	-1	15	4	-8
CCOC(=O)c1cc(C#N)c(SCC(N)=O)[nH]c1=O	-4	5	36*	-18	-2
Cc1ccccc1/C=C1\SC(=S)N(/N=C/c2cc([N+](=O)[O-])ccc2O)C1=O	3	8	35*	7	-1
COc1ccc(OC)c(NC(=O)COC(=O)/C=C/c2ccco2)c1	1	23*	x	-4	x
O=C1NN(c2ccc(Br)cc2)C(=O)/C1=C\c1ccc(O)cc1O	-1	6	29	7	x
COc1cc2ccccc2cc1C(=O)Nc1ccccc1Cl	-6	-6	-11	0	x
COC(=O)Oc1nsnc1N1CCOCC1	-2	81*	2	7	-7
Cc1ccc(Nc2n[nH]c(=S)s2)cc1F	x	22*	x	7	x
Cc1cc(C=O)c(C)n1-c1cccc(C(=O)O)c1	-6	2	4	-4	0
Cn1nnnc1SCC(=O)Nc1ccc(Oc2ccccc2)cc1	1	1	4	2	5
Cc1nnc(SCC2=C(C(=O)O)N3C(=O)C(NC(=O)Cc4ccccc4)C3SC2)s1 (centres undefined)	-1	25*	x	7	x
COc1cc(/C=C/C(=O)OCC(=O)NCc2cccs2)ccc1OC(F)F	-2	1	-8	5	-8
CC1(C)CC(=O)C2=C(C1)OC1=C(C(=O)CC(C)(C)C1)C2c1ccc(O)cc1O	-5	78*	9	2	-2
Cc1cc(C(=O)OCC(=O)c2ccc(Cl)c([N+](=O)[O-])c2)c2cccc(C)c2n1	-1	-2	37*	-10	1
Cc1ccc(-c2csc3ncn(-n4c(C)ccc4C)c(=O)c23)o1	-2	24*	16	-5	-8
N=C(N)SCCc1cccc(CCSC(=N)N)c1	0	2	4	-1	x
Cc1ccc(C(=O)Sc2cccccc2=O)cc1	1	45*	37*	7	x
CCc1nnc(NC(=O)CSc2nc3c(c(=O)n2CC)SC(C)C3)s1 (centres undefined)	-3	0	35*	-1	-4
C/C(CC(=O)Nc1ccc(Cl)c(C(F)(F)F)c1)=N\NC(=O)c1cc2ccccc2cc1O	-6	3	-6	40*	-14
COc1cc(OC)c(-c2c3cc(O)c(=O)cc-3oc3cc(O)c(O)cc23)cc1OC	-121	24*	-181	-319	-169
c1ccc(CN2c3ccccc3-c3nc4ccccc4n3C2c2ccccn2)cc1 (centres undefined)	-3	8	10	-3	-2
CS(=O)(=O)N1N=C(c2ccco2)CC1c1cccc([N+](=O)[O-])c1 (centres undefined)	2	1	2	8	-7
COc1ccccc1N(Cc1cc(=O)[nH]c2ccccc12)C(C)=O	-1	4	2	2	x
